In test [1] the target is T1, Amyloid-beta precursor protein (Homo sapiens, UniProt P05067). Description: Inhibition of QD-labeled amyloid beta (1 to 42) (unknown origin) aggregation after 24 hrs by inverted fluorescence microscopic method. In short, it runs like this:
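Modified MSHTS: 30 μM Aβ(1-42) plus 30 nM QD-labeled Aβ(1-42) with serial compound concentrations in PBS containing 5% EtOH and 3% DMSO, 37°C, 24 h. Coaggregates were imaged by inverted fluorescence microscopy with a color CCD. SD of pixel fluorescence in the well centre (100×100 pixels) was plotted against concentration, and EC50 was fitted by global EC50-shift fitting.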

Test [2] can be described thus: Antioxidant activity assessed as inhibition of DPPH radical at 100 uM incubated for 20 mins measured for 60 mins relative to control. It is filed as functional. The procedure, abridged:
(§1)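 DPPH (40 μL of 1 mM stock) in EtOH; test compound added from 2 mM or 10 mM DMSO stocks at rt. Absorbance at 517 nm read continuously for 60 min. Radical trapping capacity was calculated from the 20 min reading.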
Background: The DPPH test is a chemical assay of radical scavenging.

Test [3] is described as follows: Antioxidant activity assessed as inhibition of DPPH radical at 500 uM incubated for 20 mins measured for 60 mins relative to control. The format is functional. The procedure, abridged: as §1
Test [4] is described as follows: Inhibition of butter milk XOD (unknown origin) at 10 uM using xanthine as substrate after 8 mins relative to control. In short, it runs like this: (§2)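 Butter-milk xanthine oxidase in 100 mM phosphate buffer, pH 7.6, with compound added in DMSO. Reaction started with 500 μM xanthine (solution concentration) at rt and stopped after 8 min with 1N HCl. Absorbance at 290 nm was compared with enzyme-activity and blank wells to calculate % inhibition.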

The nature of test [5]: Inhibition of butter milk XOD (unknown origin) at 100 uM using xanthine as substrate after 8 mins relative to control. In short, it runs like this: as §2
Test [6] is described as follows: Inhibition of butter milk XOD (unknown origin) at 1 uM using xanthine as substrate after 8 mins relative to control. The procedure, abridged: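 Buttermilk xanthine oxidase in 100 mM phosphate buffer pH 7.6 was mixed with compound in DMSO. The reaction was started with xanthine solution (500 μM as added) and run at rt for 8 min, then stopped with 1N HCl. Absorbance was read at 290 nm, and % inhibition was calculated against enzyme-activity and blank wells.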

For test [7], the target named is T1, Amyloid-beta precursor protein. Nature of the test: Inhibition of QD-labeled amyloid beta (1 to 42) (unknown origin) aggregation assessed as aggregation growth rate at 20.3 uM after 24 hrs by inverted fluorescence microscopic method (reference value: 0.533 /min).
For test [8] the target is unchanged. Description: Inhibition of QD-labeled amyloid beta (1 to 42) (unknown origin) aggregation assessed as lag time of aggregation at 20.3 uM after 24 hrs by inverted fluorescence microscopic method (reference value: 4.44 mins).
The target is the same in test [9]. Description: Inhibition of QD-labeled amyloid beta (1 to 42) (unknown origin) aggregation assessed as change in fluorescence at 20.3 uM after 24 hrs by inverted fluorescence microscopic method (reference value: 6.77). In short, it runs like this:
(§3)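 Aβ(1-42) (30 μM) was co-incubated with 30 nM QD-labeled Aβ(1-42) and compound in PBS containing 5% EtOH and 3% DMSO at 37°C for 24 h. Coaggregates were imaged by inverted fluorescence microscope with a colour CCD camera. The read-out was the SD of fluorescence intensity over the central 100 × 100 pixels. Aggregation parameters came from Boltzmann fitting of SD versus time, compared with the no-inhibitor control.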

The target is the same in test [10]. Nature of the test: Inhibition of QD-labeled amyloid beta (1 to 42) (unknown origin) aggregation assessed as lag time of aggregation at 5.13 uM after 24 hrs by inverted fluorescence microscopic method (reference value: 4.44 mins).
For test [11] the target is unchanged. Description: Inhibition of QD-labeled amyloid beta (1 to 42) (unknown origin) aggregation assessed as change in fluorescence at 5.13 uM after 24 hrs by inverted fluorescence microscopic method (reference value: 6.77). In short, it runs like this:
as §3

Test [12] shares this target. Description: Inhibition of QD-labeled amyloid beta (1 to 42) (unknown origin) aggregation assessed as aggregation growth rate at 5.13 uM after 24 hrs by inverted fluorescence microscopic method (reference value: 0.533 /min).

Where only a bound is given, the exact number is not on record here.

T1 sequence (P05067 whole entry): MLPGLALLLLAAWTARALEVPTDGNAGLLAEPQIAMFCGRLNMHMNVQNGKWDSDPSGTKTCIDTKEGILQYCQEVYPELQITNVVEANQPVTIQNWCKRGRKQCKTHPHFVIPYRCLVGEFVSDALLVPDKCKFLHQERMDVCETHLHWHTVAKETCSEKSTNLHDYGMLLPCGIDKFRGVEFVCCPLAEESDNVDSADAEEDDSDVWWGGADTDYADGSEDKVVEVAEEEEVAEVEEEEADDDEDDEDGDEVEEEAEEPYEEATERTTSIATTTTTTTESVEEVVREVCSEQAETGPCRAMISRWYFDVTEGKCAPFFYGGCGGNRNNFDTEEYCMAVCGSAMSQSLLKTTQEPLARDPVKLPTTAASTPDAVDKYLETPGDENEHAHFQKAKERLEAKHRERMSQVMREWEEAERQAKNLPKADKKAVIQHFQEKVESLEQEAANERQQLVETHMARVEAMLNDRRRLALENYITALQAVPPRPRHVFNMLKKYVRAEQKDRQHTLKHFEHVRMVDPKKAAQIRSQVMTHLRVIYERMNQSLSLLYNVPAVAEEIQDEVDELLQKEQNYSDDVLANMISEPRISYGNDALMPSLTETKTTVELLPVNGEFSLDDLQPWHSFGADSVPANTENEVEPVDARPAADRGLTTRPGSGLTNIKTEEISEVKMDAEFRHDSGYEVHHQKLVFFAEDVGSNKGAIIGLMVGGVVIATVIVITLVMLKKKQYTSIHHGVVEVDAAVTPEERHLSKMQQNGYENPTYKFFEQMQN

Take `COc1ccc(CCOC(=O)/C=C/c2ccc(O)c(O)c2)cc1OC`: a half-maximal response in test [1] (EC50) required 39.5 µM. The inhibition in [2] came to 43%; in test [3] it was 59%; in [4], 50%; in test [5], 43%.

As for `COC(=O)/C=C/c1ccc(O)c(O)c1` [METHYLCAFFEATE], the EC50 in test [1] worked out at 67.7 µM. The inhibition in [2] is 48%; in test [3] it was 64%; in test [4], under 10%; in [5] it was 65%.

`CCCCCOC(=O)/C=C/c1ccc(O)c(O)c1` yielded an EC50 in test [1] of 2.58 µM. For the same molecule, the inhibition was 46% in test [2], 62% in test [3], 11% in test [4] and over 90% in test [5].

Turning to `O=C(CCc1ccccc1)OCCc1ccccc1`, in [1], a half-maximal response (EC50) required 4540 µM. The inhibition in test [2], in test [3], in [4] and in [5] was under 10% throughout.

`CCCOC(=O)/C=C/c1ccc(O)c(O)c1`: in [1], a half-maximal response (EC50) required 24.7 µM. In addition, the inhibition in [2] was 46%; in test [3] it was 63%; in test [4] it was under 10%; in [5], 61%.

Molecule `O=C(O)/C=C/c1ccc(O)c(O)c1` [CAFFEIC ACID] yielded an EC50 in [1] of 216 µM. The inhibition in test [2] is 49%; in test [3] it was 63%; in [4], under 10%; in test [5], under 10%.

Molecule `CCCCOC(=O)/C=C/c1ccc(O)c(O)c1` [BUTYL CAFFEATE] showed an EC50 in test [1] of 12 µM. Besides, the inhibition is 46% in [2], 62% in test [3], under 10% in [4] and over 90% in [5].

On to `CCCCCNC(=O)/C=C/c1ccc(O)c(O)c1`, for which the EC50 in test [1] was 11.4 µM. Moreover, the inhibition in [2] was 40%; in test [3] it was 53%; in test [4], under 10%; in test [5], 33%.

Take `CCCCCCCOC(=O)/C=C/c1ccc(O)c(O)c1`: in test [1], the EC50 was found to be 10.4 µM. In addition, the inhibition in test [2] came out at 46%; in test [3], 63%; in test [4], 11%; in test [5], 25%.

The molecule `O=C(CCc1ccccc1)OCCc1ccc(O)c(O)c1` displayed an EC50 in test [1] of 5.93 µM. Further, the inhibition in [2] was 38%; in test [3], 54%; in test [4] it was under 10%; in test [5] it was under 10%.

Regarding `O=C(/C=C/c1ccc(O)c(O)c1)OCCCCCO`, the EC50 in [1] was determined as 80.1 µM. Also, the inhibition in [2] was 41%; in test [3], 54%; in test [4], under 10%; in test [5] it was 84%.

Regarding `CC1=NN(c2ccccc2)C(=O)C1`, the inhibition in test [2] fell in the range of 50 to 53%; in test [3] it was 71 to 75%.

With `O=C(/C=C/c1ccc(O)c(O)c1)OCCc1ccccc1` [CAFFEIC ACID PHENETHYL ESTER], the EC50 in [1] is 8.41 µM. The inhibition in test [2] was 35%; in [3], 51%; in test [4], under 10%; in [5], 62%.

Molecule `O=C(/C=C/c1ccc(O)c(O)c1)NCCc1ccc(O)c(O)c1` had an EC50 in test [1] of 69 µM. The inhibition in test [2] is 47%; in test [3] it was 64%; in test [4], under 10%; in test [5], 30%.

As to `Oc1ncnc2[nH]ncc12`, the inhibition was under 10% in test [6] and over 90% in test [4].

Take `CCCCCCC(=O)/C=C/c1ccc(O)c(O)c1`: the EC50 in test [1] is 2.82 µM. Moreover, the inhibition in test [2] came out at 48%; in test [3], 62%; in [4] it was 12%; in test [5], 76%.

`O=C(/C=C/c1ccc(O)c(O)c1)OCCc1ccc(O)c(O)c1`: the EC50 in test [1] amounted to 20.6 µM. For the same molecule, the inhibition in test [2] was 37%; in test [3] it was 46%; in test [4], 26%; in test [5], 80%.

`NC(=O)C(Cc1ccc(O)c(O)c1)OC(=O)/C=C/c1ccc(O)c(O)c1` (stereo not given): the midpoint of the response in [1], the EC50, lay at 21.9 µM. Further, the inhibition was 39% in test [2], 48% in [3], 38% in test [4] and 82% in [5].

Turning to `O=C(/C=C/c1ccc(O)c(O)c1)O[C@H](Cc1ccc(O)c(O)c1)C(=O)O` [ROSMARINIC ACID], in test [1], a half-maximal effect (EC50) was put at 20.3 µM. Also, the inhibition in test [2] is 47%; in test [3], 66%; in [4], under 10%; in [5], 27%. Also, the K in test [7] was found to be 0.508 min⁻¹. Besides, the TIME in test [8] was 0.093 h. Further, the Flu intensity in test [9] worked out at 3.4.

`O=C(/C=C/c1ccccc1)OCCc1ccccc1` [PHENETHYL CINNAMATE] registered an EC50 in [1] of 1040 µM. Further, the inhibition in [2], in test [3], in [4] and in test [5] was under 10% throughout.

In test [1], `CCCCCCCCCOC(=O)/C=C/c1ccc(O)c(O)c1` returned an EC50 of 9.52 µM. The inhibition in test [2] is 45%; in [3], 61%; in test [4], under 10%; in [5], 40%.

`O=C(/C=C/c1ccc(O)c(O)c1)OCCCCCCO` gave an EC50 in test [1] of 54.8 µM. The inhibition in [2] is 42%; in test [3], 55%; in test [4], under 10%; in test [5] it was 51%.

In [1], `CCCCCCOC(=O)/C=C/c1ccc(O)c(O)c1` [HEXYLCAFFEATE] showed an EC50 of 5.13 µM. Further, the inhibition in test [2] was 45%; in test [3], 61%; in [4], 10%; in [5] it was under 10%. Also, in [10], the TIME was found to be 0.0183 h. Further, in test [11], the Flu intensity worked out at 3.68. In [12], the K amounted to 0.19 min⁻¹.

In turn, `COc1ccc(CCOC(=O)CCc2ccccc2)cc1OC` had a half-maximal effective concentration (EC50) in test [1] of 274 µM. The inhibition in test [2], in test [3], in test [4] and in [5] was under 10% throughout.

In test [1], `O=C(CCc1ccc(O)c(O)c1)OCCc1ccc(O)c(O)c1` registered an EC50 of 14.9 µM. Moreover, the inhibition in [2] is 37%; in [3], 49%; in test [4], under 10%; in [5] it was 21%.

On to `O=C(/C=C/c1ccccc1)OCCc1ccc(O)c(O)c1`, for which the EC50 in test [1] turned out to be 7.95 µM. Also, the inhibition is 40% in [2], 56% in [3], under 10% in test [4] and 22% in test [5].

`C=CCOC(=O)/C=C/c1ccc(O)c(O)c1` came in with an EC50 in [1] of 23.2 µM. The inhibition in test [2] was 46%; in test [3] it was 62%; in test [4], under 10%; in test [5], 22%.

Broadly, the EC50 is the concentration that produces a half-maximal response. One may read the inhibition as the share of the control response that was lost under treatment.

For the origin of these results see ChEMBL document CHEMBL4130369, “Structure-activity relations of rosmarinic acid derivatives for the amyloid β aggregation inhibition and antioxidant properties” (Eur J Med Chem, 2017).
